From PMC6287304 (Antiviral Chemistry & Chemotherapy, 2018)
Read-outs that look alike come from different tables or passages of the source.

Columns and labels:
herpesviruses = experiment: organism not typed; format: cell-based
HSV-1 = experiment: Virus-induced cytopathicity, HSV-1; format: cell-based, herpes simplex virus type 1; conditions: read-out: Antiviral activity EC50 HSV-1; Table 4; HEL cells
HSV-2 = experiment: Virus-induced cytopathicity, HSV-2; format: cell-based, herpes simplex virus type 2; conditions: read-out: Antiviral activity EC50 HSV-2
HSV-1 TK– = experiment: Virus-induced cytopathicity, TK– HSV-1 KOS ACVr in HEL cells; format: cell-based, herpes simplex virus type 1; conditions: read-out: Antiviral activity EC50 HSV-1 TK–
HEL cells [1] = experiment: Cytotoxicity, alteration of cell morphology; format: cell-based, human
Vaccinia virus = experiment: microbe, parasite or virus in culture; format: cell-based; conditions: for EC50: read-out: Antiviral activity EC50 Vaccinia virus
HCMV DNA pol = target: T1, HCMV DNA pol (Human cytomegalovirus, UniProt P08546); experiment: DNA polymerase inhibition, HCMV DNA pol; format: biochemical; conditions: calf thymus DNA
T1 sequence (P08546 1-1242): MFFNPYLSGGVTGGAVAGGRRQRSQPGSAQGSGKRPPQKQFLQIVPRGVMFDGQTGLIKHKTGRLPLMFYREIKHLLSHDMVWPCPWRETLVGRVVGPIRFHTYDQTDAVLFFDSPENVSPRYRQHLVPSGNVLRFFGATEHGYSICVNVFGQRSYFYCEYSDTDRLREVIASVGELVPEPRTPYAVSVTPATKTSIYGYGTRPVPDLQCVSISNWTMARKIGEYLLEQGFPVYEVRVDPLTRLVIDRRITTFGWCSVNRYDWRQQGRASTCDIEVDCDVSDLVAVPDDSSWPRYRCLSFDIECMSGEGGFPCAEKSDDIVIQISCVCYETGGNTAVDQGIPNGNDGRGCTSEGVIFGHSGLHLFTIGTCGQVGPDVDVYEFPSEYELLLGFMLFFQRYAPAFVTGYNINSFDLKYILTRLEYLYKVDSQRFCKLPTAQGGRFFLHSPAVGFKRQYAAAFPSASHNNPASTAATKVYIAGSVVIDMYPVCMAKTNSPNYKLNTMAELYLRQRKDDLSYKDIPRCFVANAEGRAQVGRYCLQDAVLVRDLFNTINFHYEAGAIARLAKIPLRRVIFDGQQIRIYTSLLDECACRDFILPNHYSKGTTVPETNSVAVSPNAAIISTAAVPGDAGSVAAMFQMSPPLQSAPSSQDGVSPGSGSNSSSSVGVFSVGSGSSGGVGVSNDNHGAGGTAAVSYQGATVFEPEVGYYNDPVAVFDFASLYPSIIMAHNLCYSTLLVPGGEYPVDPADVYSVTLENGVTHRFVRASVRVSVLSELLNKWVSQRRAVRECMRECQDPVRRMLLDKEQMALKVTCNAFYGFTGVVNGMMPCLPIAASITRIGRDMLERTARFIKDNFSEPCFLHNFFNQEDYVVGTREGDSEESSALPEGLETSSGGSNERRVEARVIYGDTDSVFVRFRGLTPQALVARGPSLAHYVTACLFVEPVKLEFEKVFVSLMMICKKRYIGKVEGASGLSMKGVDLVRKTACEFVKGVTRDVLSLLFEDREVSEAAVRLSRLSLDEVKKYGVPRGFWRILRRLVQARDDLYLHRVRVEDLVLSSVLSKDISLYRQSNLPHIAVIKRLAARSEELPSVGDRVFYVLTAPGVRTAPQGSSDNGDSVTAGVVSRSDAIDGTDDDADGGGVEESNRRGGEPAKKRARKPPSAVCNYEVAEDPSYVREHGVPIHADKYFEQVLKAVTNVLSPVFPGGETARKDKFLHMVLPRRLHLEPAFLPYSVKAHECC
Procedure, shortened: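 Recombinant or source enzyme not specified. HCMV DNA polymerase reaction uses activated calf thymus DNA as template/primer, 100 uM of each of three unlabeled dNTPs, and 0.5 uM rate-limiting tritium-labeled dNTP ([3H]dGTP or [3H]dTTP, as competitive substrate). The diphosphate form of the test compound is added in serial dilutions, up to 100 uM.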

[2] = Cytostatic activity, inhibition of cell growth; format: cell-based, human; conditions: human, HEL cells, Cytotoxicity Cell growth (CC50), Table 3
HSV-1 mutant viruses = format: cell-based, herpes simplex virus type 1; conditions: Figure 2
Procedure, shortened: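 HSV-1 TK and DNA polymerase mutants were derived from the reference KOS strain and tested by CPE reduction. Confluent HEL cultures in 96-well plates were infected and incubated with varying test compound concentrations. Cytopathicity was scored once it was complete in untreated infected controls. […] Fold-resistance is EC50 mutant divided by EC50 wild-type KOS. Reference antiherpetic drugs were run alongside.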

HCMV Davis strain = experiment: Virus-induced cytopathic effect, HCMV Davis strain in HEL cells; format: cell-based, human cytomegalovirus
TK– VZV 07-1 strain = format: cell-based, varicella-zoster virus
TK+ VZV OKA strain = format: cell-based, varicella-zoster virus
HCMV AD-169 strain = experiment: Virus-induced cytopathic effect, HCMV AD-169 strain in HEL cells; format: cell-based, human cytomegalovirus
HSV = experiment: Antiviral activity against HSV; format: cell-based, herpes simplex virus; conditions: HEL
HEL cells [3] = experiment: Cytostatic activity, inhibition of cell growth; format: cell-based, human
DNA pol β = DNA pol β (Homo sapiens, UniProt P06746); experiment: DNA polymerase inhibition, DNA pol β; format: biochemical; conditions: read-out: IC50 DNA pol β dGTP; calf thymus DNA, radiolabeled [3H]dGTP
DNA pol α = target: T2, DNA pol α (Homo sapiens, UniProt P09884); experiment: DNA polymerase inhibition, DNA pol α; format: biochemical; conditions: read-out: IC50 DNA pol α dGTP; calf thymus DNA, radiolabeled [3H]dGTP
T2 sequence (P09884 1-1462): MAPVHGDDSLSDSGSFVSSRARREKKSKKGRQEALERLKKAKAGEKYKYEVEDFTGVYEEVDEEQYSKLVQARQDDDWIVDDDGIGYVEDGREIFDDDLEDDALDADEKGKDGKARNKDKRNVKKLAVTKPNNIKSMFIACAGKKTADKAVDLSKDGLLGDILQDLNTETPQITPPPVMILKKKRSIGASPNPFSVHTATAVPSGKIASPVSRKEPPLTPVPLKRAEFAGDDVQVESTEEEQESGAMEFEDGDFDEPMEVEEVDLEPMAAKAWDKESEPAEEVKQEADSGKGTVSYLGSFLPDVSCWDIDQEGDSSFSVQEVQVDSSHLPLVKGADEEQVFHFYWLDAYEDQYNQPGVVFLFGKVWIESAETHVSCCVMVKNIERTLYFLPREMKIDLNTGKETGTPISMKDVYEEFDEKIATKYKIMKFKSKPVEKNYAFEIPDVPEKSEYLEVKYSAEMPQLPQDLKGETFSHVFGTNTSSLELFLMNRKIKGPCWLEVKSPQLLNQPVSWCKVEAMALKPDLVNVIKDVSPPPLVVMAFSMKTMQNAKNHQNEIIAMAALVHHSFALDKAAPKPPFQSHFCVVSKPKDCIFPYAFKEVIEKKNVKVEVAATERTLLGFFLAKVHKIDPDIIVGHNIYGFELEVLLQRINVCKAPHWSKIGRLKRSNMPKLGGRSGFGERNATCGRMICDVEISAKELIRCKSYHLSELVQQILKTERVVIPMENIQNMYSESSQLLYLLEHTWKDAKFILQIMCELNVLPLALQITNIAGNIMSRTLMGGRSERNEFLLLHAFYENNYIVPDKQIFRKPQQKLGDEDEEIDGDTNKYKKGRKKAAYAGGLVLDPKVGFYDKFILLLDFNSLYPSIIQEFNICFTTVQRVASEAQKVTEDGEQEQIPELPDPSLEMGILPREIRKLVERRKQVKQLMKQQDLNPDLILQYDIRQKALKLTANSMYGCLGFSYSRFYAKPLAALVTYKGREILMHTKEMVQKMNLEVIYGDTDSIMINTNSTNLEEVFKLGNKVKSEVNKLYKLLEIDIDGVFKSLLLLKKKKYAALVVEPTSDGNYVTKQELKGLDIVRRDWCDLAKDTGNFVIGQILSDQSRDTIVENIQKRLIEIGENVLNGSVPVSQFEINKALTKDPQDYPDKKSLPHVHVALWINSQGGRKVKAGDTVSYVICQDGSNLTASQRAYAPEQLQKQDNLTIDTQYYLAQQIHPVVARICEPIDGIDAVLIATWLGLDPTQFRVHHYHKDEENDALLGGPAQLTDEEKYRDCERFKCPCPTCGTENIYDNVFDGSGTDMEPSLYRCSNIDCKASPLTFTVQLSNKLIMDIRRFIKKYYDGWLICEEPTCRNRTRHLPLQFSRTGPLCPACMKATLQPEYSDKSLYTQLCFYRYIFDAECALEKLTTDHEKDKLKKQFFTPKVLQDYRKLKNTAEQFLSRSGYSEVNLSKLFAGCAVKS

**Q.** Which results are given for “4,4,5,5,6,6,7,7,8,8,9,9,10,10,11,11,11-Heptadecafluoroundecyl hydrogen ((2–(2,6-dioxo-1,2,3,6-tetrahydro-9H-purin-9-yl)ethoxy)methyl)phosphonate [Compound 19]”?
**A.** anti-herpesvirus activity (in words) (herpesviruses): did not display any potent anti-herpesvirus activity; EC50 (HSV-1): > 100 µM; EC50 (HSV-2; Table 4, HEL cells): > 100 µM; EC50 (HSV-1 TK–; Table 4, HEL cells): > 100 µM; Cytotoxicity Cell morphology (MCC) (HEL cells [1]; Table 3): ≥100 μM; Cytotoxicity Cell morphology (MCC) (HEL cells [1]; Table 4): >100 μM; EC50 (Vaccinia virus): > 100 µM

**Q.** With `Nc1nc2c(ncn2COCCOP(=O)(O)OP(=O)(O)OP(=O)(O)O)c(=O)[nH]1` [ACV-TP, acyclovir triphosphate] as the compound, how does the IC50 (HCMV DNA pol; IC50 HCMV DNA pol dGTP, radiolabeled [3H]dGTP) read?
**A.** 0.77 ± 0.04 µM

**Q.** Which CC50 at 3 days [2] does the source give for `O=c1[nH]c(=O)n([C@H]2C[C@H](O)[C@@H](CO)O2)cc1/C=C/Br` [Brivudin, brivudin, reference compound] here?
**A.** 168 ± 41 µM

**Q.** What about the EC50 (HSV-2; Human alphaherpesvirus 2, HEL) of the same compound?
**A.** 112 ± 37 µM

**Q.** And the EC50 (HSV-1 TK–)?
**A.** 50 µM

**Q.** What about the “Cytotoxicity Cell morphology (MCC)” value (HEL cells [1]; Table 1) of the same compound?
**A.** >300 μM

**Q.** What about the “Cytotoxicity Cell morphology (MCC)” value (HEL cells [1]; Table 2) of the same compound?
**A.** >250 μM

**Q.** What about the “Cytotoxicity Cell morphology (MCC)” value (HEL cells [1]; Table 3) of the same compound?
**A.** ≥300 μM

**Q.** Which “change of EC50 for DNA polymerase mutant viruses” value (HSV-1 mutant viruses; HSV-1 DNA polymerase mutants, same magnitude as adefovir) does the source give for `O=c1[nH]c(=O)c2ncn(CCOCP(=O)(O)O)c2[nH]1` [Compound 4, ((2–(2,6-Dioxo-1,2,3,6-tetrahydro-9H-purin-9-yl)ethoxy)methyl)phosphonic acid] here?
**A.** increase in the EC50

**Q.** And the “activity against viruses bearing mutations in the viral TK” value (HSV-1 mutant viruses; HSV-1 TK mutants)?
**A.** remained active

**Q.** And the “anti-herpesvirus activity (in words)” value (herpesviruses)?
**A.** able to inhibit the replication of herpesviruses

**Q.** What about the EC50 (herpesviruses; HEL, read-out: EC50 values against VZV, HCMV, HSV-1, and HSV-2 (range)) of the same compound?
**A.** 2.6 to 25.6 µM

**Q.** And the “selectivity index (ratio CC50/EC50)” value (HCMV Davis strain)?
**A.** 13

**Q.** And the “selectivity index (ratio CC50/EC50)” value (TK– VZV 07-1 strain)?
**A.** 24

**Q.** What about the “selectivity index (ratio CC50/EC50)” value (TK+ VZV OKA strain) of the same compound?
**A.** 42

**Q.** And the “selectivity index (ratio CC50/EC50)” value (HCMV AD-169 strain)?
**A.** 11

**Q.** What about the “Cytotoxicity Cell morphology (MCC)” value (HEL cells [1]; Table 1) of the same compound?
**A.** >345 μM

**Q.** What about the EC50 (HSV; read-out: EC50 values, replication of HSV-1, HSV-2 and TK-HSV-1 (range)) of the same compound?
**A.** 16 to 39 µM

**Q.** What about the “Antiviral activity EC50 Vaccinia virus” value (Vaccinia virus) of the same compound?
**A.** lacked activity

**Q.** And the EC50 (Vaccinia virus; Orthopoxvirus vaccinia, HEL)?
**A.** > 345 µM

**Q.** For `CCCCCCCCCCCCCCCCOCCCOP(=O)(O)COCCn1cnc2c(=O)[nH]c(=O)[nH]c21` [Compound 18, 3-(Hexadecyloxy)propyl hydrogen ((2–(2,6-dioxo-1,2,3,6-tetrahydro-9H-purin-9-yl)ethoxy)methyl)phosphonate], which “increase in cytostatic activity versus parent compound 4” value (HEL cells [3]) is on record?
**A.** 11 fold

**Q.** What about the “Cytotoxicity Cell morphology (MCC)” value (HEL cells [1]; Table 3) of the same compound?
**A.** 100 μM

**Q.** And the “Cytotoxicity Cell morphology (MCC)” value (HEL cells [1]; Table 4)?
**A.** >100 μM

**Q.** And the EC50 (HSV; read-out: EC50 values against HSV-1 and HSV-2 (range))?
**A.** 1.8 to 4 µM

**Q.** What about the EC50 (Vaccinia virus; Orthopoxvirus vaccinia, HEL) of the same compound?
**A.** > 100 µM

**Q.** Which IC50 (DNA pol β) does the source give for `O=C(O)P(=O)(O)O` [PFA pyrophosphate] here?
**A.** > 100 µM

**Q.** What about the IC50 (HCMV DNA pol; read-out: IC50 HCMV DNA pol dGTP, radiolabeled [3H]dGTP) of the same compound?
**A.** 7 ± 0.7 µM

**Q.** And the IC50 (HCMV DNA pol; read-out: IC50 HCMV DNA pol dTTP, radiolabeled [3H]dTTP)?
**A.** 9.4 ± 6 µM

**Q.** And the IC50 (DNA pol α)?
**A.** 56 ± 12 µM
